# Assay results as given in ChEMBL document CHEMBL4190407, “Identification of Morpholino Thiophenes as Novel Mycobacterium tuberculosis Inhibitors, Targeting QcrB” (J Med Chem, 2018).
# The source made the active and inactive calls. The calls are words filed in the database; no cut-off is given here.
# Key:
# [1] = target: Cytochrome bc1 complex cytochrome b subunit (Mycobacterium tuberculosis (strain ATCC 25618 / H37Rv)) (UniProt P9WP37); assay: Inhibition of QcrB in Mycobacterium tuberculosis H37Rv ATCC 25618 assessed as reduction in ATP level measured after 24 hrs by BacTiter-Glo assay
# Procedure, shortened: (§1)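 H37Rv exposed to compounds for 24 h. Intrabacterial ATP measured by BacTiter-Glo as relative luminescence units, with growth followed by OD590. Representative of 2 independent experiments.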
# [2] = Intrinsic clearance in CD-1 mouse liver microsomes in presence of NADPH up to 30 mins by UPLC-MS/MS analysis; assay type: ADME, microsome; conditions: 0.5 h
# Mus musculus [3] = assay: Toxicity in C57BL/6 mouse infected with Mycobacterium tuberculosis H37Rv at 100 mg/kg, po for 4 consecutive days starting from day 5 post infection; assay type: organism-based; conditions: in vivo
# Mus musculus [4] = assay: In vivo drug metabolism in C57 Black mouse assessed as de-ethylation at 3 mg/kg, iv administered as bolus dose or 10 mg/kg, po via gavage by UPLC-MS/MS analysis; assay type: ADME, organism-based
# Mus musculus [5] = assay: In vivo drug metabolism in C57 Black mouse assessed as oxidation of morpholine at 3 mg/kg, iv administered as bolus dose or 10 mg/kg, po via gavage by UPLC-MS/MS analysis; assay type: ADME, organism-based
# [6] = tested on: Mycobacterium tuberculosis; assay: Antimycobacterial activity against Mycobacterium tuberculosis H37Rv ATCC 25618 after 5 days; assay type: functional; conditions: H37Rv ATCC 25618, 120 h
# Procedure, shortened: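 Growth measured in Middlebrook 7H9 with 10% OADC and 0.05% Tween 80 under aerobic conditions, covering H37Rv (ATCC 25618) and QcrB mutant strains. Growth read after 5 days at 37 °C. MIC90 is the concentration giving 90% growth inhibition, obtained by curve fitting (Levenberg–Marquardt). Mean ± SD of at least two independent experiments.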
# [7] = target: Cytochrome bc1 complex cytochrome b subunit (Mycobacterium tuberculosis (strain ATCC 25618 / H37Rv)) (UniProt P9WP37); assay: Inhibition of QcrB in Mycobacterium tuberculosis H37Rv ATCC 25618 assessed as reduction in ATP level measured up to 0.1 uM after 24 hrs by BacTiter-Glo assay; procedure, shortened: as §1
# Cytochrome P450 1A2 = target: T1, Cytochrome P450 1A2 (Homo sapiens, UniProt P05177); assay: Inhibition of CYP1A2 (unknown origin); assay type: ADME
# T1 sequence (P05177 whole entry): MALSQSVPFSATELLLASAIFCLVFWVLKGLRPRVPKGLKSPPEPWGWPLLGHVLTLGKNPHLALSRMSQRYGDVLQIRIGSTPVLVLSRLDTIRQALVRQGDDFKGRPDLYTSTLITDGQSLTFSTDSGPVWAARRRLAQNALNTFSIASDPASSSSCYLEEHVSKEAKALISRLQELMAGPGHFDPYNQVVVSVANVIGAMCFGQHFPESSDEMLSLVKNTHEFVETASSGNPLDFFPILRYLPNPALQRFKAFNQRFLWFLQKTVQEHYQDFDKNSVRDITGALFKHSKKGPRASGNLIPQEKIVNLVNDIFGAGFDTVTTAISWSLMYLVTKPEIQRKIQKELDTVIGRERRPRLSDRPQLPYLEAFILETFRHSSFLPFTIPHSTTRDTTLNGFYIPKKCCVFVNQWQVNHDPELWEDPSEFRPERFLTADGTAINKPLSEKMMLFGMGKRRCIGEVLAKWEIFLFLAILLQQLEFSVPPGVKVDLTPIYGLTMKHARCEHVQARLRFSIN
# Mus musculus [8] = assay: AUC in C57 Black mouse at 3 mg/kg, iv administered as bolus dose by UPLC-MS/MS analysis; assay type: ADME, organism-based; conditions: in vivo
# Cytochrome P450 2D6 = Cytochrome P450 2D6 (Homo sapiens, UniProt P10635); assay: Inhibition of CYP2D6 (unknown origin); assay type: ADME
# [9] = Clearance in human liver microsomes; assay type: ADME, microsome
# Cytochrome P450 2C9 = Cytochrome P450 2C9 (Homo sapiens, UniProt P11712); assay: Inhibition of CYP2C9 (unknown origin); assay type: ADME
# Vero [10] = assay: Cytotoxicity against African green monkey Vero cells; assay type: cell-based; conditions: chlorocebus sabaeus
# Cytochrome P450 2C19 = Cytochrome P450 2C19 (Homo sapiens, UniProt P33261); assay: Inhibition of CYP2C19 (unknown origin); assay type: ADME
# Vero [11] = assay: Cytotoxicity against African green monkey Vero cells assessed as growth inhibition measured after 2 days by CellTiter-Glo assay; assay type: cell-based; conditions: Chlorocebus sabaeus, 48 h
# Mus musculus [12] = assay: Toxicity in C57BL/6 mouse infected with Mycobacterium tuberculosis H37Rv at 30 mg/kg, po for 8 consecutive days starting from day 1 post infection; assay type: organism-based; conditions: in vivo
# Chain of Cytochrome bc1 complex cytochrome b subunit (Mycobacterium tuberculosis (strain ATCC 25618 / H37Rv)) (P9WP37 whole entry, one chain of several): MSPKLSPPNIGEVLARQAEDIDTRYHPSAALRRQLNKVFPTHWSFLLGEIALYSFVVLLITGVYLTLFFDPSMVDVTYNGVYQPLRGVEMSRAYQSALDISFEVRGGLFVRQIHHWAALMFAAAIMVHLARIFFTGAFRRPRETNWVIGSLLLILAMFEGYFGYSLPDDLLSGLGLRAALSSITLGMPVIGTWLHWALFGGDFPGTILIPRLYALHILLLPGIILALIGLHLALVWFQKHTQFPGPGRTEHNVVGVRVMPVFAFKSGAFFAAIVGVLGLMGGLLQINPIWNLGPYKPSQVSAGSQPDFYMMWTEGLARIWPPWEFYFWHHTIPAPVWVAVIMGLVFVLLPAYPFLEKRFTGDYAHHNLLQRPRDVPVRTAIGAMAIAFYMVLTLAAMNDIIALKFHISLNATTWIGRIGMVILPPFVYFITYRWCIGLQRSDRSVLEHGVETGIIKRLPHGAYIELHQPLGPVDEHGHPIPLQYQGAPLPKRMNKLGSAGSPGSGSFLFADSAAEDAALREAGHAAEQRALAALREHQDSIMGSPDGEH
# Chain of Cytochrome P450 2C9 (P11712 whole entry): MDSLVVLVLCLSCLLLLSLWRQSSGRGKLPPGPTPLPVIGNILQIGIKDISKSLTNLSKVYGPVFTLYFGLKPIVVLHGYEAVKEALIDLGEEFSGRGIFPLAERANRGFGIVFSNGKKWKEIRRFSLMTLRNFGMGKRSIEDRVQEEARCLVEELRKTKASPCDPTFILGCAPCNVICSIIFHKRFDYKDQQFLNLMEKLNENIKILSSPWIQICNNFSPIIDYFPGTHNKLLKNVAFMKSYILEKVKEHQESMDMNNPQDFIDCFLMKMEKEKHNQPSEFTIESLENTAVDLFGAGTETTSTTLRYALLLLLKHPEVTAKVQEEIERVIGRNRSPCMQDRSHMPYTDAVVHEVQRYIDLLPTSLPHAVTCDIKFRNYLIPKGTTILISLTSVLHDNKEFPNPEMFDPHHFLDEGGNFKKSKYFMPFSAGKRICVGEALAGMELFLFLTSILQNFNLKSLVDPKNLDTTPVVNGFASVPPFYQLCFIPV
# Chain of Cytochrome P450 2C19 (P33261 whole entry): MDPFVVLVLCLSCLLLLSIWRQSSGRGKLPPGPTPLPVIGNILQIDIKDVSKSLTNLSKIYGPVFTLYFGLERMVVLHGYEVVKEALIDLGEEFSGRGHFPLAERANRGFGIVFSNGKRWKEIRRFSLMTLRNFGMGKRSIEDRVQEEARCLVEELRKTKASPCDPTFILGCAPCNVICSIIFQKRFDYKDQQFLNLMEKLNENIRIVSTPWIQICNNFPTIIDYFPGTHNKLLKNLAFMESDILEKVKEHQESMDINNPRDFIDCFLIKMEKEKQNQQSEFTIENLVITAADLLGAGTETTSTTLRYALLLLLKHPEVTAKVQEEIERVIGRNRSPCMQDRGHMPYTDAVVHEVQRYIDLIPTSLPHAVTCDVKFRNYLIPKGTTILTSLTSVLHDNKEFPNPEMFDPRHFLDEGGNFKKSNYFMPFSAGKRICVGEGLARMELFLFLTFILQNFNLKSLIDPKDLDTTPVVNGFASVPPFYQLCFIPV
# Chain of Cytochrome P450 2D6 (P10635 whole entry): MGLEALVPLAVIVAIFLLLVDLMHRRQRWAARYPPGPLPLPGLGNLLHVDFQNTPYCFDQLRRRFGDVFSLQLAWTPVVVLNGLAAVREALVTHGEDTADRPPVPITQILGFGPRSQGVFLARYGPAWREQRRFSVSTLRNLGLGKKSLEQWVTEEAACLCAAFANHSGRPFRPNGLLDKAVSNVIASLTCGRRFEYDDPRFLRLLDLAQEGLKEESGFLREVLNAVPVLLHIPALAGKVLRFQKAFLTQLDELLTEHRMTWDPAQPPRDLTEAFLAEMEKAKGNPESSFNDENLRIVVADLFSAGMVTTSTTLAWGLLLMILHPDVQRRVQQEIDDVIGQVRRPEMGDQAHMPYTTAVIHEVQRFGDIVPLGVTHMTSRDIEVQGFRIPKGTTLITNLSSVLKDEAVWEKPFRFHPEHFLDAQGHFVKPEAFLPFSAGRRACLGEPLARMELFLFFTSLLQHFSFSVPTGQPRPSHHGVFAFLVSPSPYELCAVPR
smiles,measurement,setting,value
CNC(=O)c1sc(N2CCOCC2)cc1OCCc1ccccc1,inhibition,[1],Dose-dependent effect
same,intrinsic clearance,[2],36 mL/min/g
COC(=O)c1sc(N2CCOCC2)cc1OCCc1ccccc1,intrinsic clearance,[2],50 mL/min/g
NC(=O)c1sc(N2CCOCC2)cc1OCCc1ccc(OC(F)(F)F)cc1,Activity,Mus musculus [3],Non-Toxic
same,Drug metabolism,Mus musculus [4],Metabolite_Detected
same,Drug metabolism,Mus musculus [5],Metabolite_Detected
same,inhibition,[1],Dose-dependent effect
same,MIC90,[6],0.2 to 0.24 µM
CO[C@H]1/C=C/O[C@@]2(C)Oc3c(C)c(O)c4c(O)c(c(/C=N/N5CCN(C)CC5)c(O)c4c3C2=O)NC(=O)/C(C)=C\C=C\[C@H](C)[C@H](O)[C@@H](C)[C@@H](O)[C@@H](C)[C@H](OC(C)=O)[C@@H]1C,inhibition,[7],Active
NC(=O)c1sc(N2CCOCC2)cc1OCCc1ccccc1,INH,Cytochrome P450 1A2,< 5 µM
same,AUC,Mus musculus [8],29000 ng·min/mL
same,inhibition,[1],Dose-dependent effect
same,INH,Cytochrome P450 2D6,5 µM
same,MIC90,[6],0.72 to 0.8 µM
same,CLH,[9],3.5 mL/min/g
same,INH,Cytochrome P450 2C9,5.1 µM
same,Activity,Vero [10],> 100 µM
same,INH,Cytochrome P450 2C19,5.9 µM
NC(=O)c1sc(N2CCOCC2)cc1OCc1ccccc1,intrinsic clearance,[2],14 mL/min/g
NC(=O)c1sc(CN2CCOCC2)cc1OCCc1ccccc1,intrinsic clearance,[2],3 mL/min/g
COCCN(C)c1cc(OCCc2ccccc2)c(C(N)=O)s1,MIC90,[6],> 20 µM
same,IC50,Vero [11],> 100 µM
same,intrinsic clearance,[2],28 mL/min/g
NC(=O)c1sc(-n2nccn2)cc1OCCc1ccccc1,intrinsic clearance,[2],30 mL/min/g
COc1cccc(CCOc2cc(N3CCOCC3)sc2C(N)=O)c1,intrinsic clearance,[2],10 mL/min/g
CCOC(=O)NC(=O)c1sc(N2CCOCC2)cc1OCCc1ccccc1,intrinsic clearance,[2],1 mL/min/g
CCc1nc2ccc(Cl)cn2c1C(=O)NCc1ccc(N2CCC(c3ccc(OC(F)(F)F)cc3)CC2)cc1,inhibition,[7],Active
NC(O)C1SC(N2CCOCC2)CC1OCC(F)(F)C1CCCCC1 (stereo not drawn),MIC90,[6],> 20 µM
same,IC50,Vero [11],95 µM
same,intrinsic clearance,[2],19 mL/min/g
CC1(COc2cc(N3CCOCC3)sc2C(N)=O)COC1,AUC,Mus musculus [8],980000 ng·min/mL
NC(=O)c1sc(N2CCOCC2)cc1OCCN1CCOCC1,intrinsic clearance,[2],0.9 mL/min/g
CNC(=O)c1sc(N2CC3CC2CO3)cc1OCCc1ccccc1 (stereo not drawn),intrinsic clearance,[2],13 mL/min/g
CON(C)C(=O)c1sc(N2CCOCC2)cc1OCCc1ccccc1,IC50,Vero [11],78 µM
COc1ccc(CCOc2cc(N3CCOCC3)sc2C(N)=O)cc1,MIC90,[6],0.6 to 0.63 µM
COc1ccccc1CCOc1cc(N2CCOCC2)sc1C(N)=O,intrinsic clearance,[2],26 mL/min/g
COc1c(N2C[C@@H]3CCCN[C@@H]3C2)c(F)cc2c(=O)c(C(=O)O)cn(C3CC3)c12 [MOXIFLOXACIN],Activity,Mus musculus [12],Non-Toxic
CC1COCCN1c1cc(OCCc2ccccc2)c(C(N)=O)s1 (stereo not drawn),MIC90,[6],> 20 µM
same,IC50,Vero [11],77 µM
same,intrinsic clearance,[2],11 mL/min/g
NC(=O)c1ccc(N2CCOCC2)cc1OCCc1ccccc1,intrinsic clearance,[2],12 mL/min/g
NC(=O)c1sc(N2CCOCC2)cc1OCCc1cccc(F)c1,inhibition,[1],Dose-dependent effect
same,intrinsic clearance,[2],18 mL/min/g
NC(=O)c1sc(N2CCOCC2=O)cc1OCCc1ccccc1,intrinsic clearance,[2],7 mL/min/g
NC(=O)c1sc(N2CCOCC2)cc1CCCc1ccc(F)cc1,MIC90,[6],0.9 µM
same,IC50,Vero [11],> 100 µM
same,intrinsic clearance,[2],13 mL/min/g
O=C(NO)c1sc(N2CCOCC2)cc1OCCc1ccccc1,intrinsic clearance,[2],6 mL/min/g
